Source: PubChem (Broad Institute)
Env fusion inh – blocks HIV Env-driven cell-cell fusion. AID 651610. inhibition, % at 12.3 µM. HeLa-JRFL Env/CEM21 cell fusion, luciferase. 360,000 compounds, 1.1% hits;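 active means mean replicate inhibition score of at least 50 and every replicate individually at or above 50; inconclusive means only one of the two criteria met; inactive means mean below 50 and not all replicates reaching 50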;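 further: 0% = plate neutral controls and 100% = maraviroc near 300 nM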
PGC1a acetyl inh – lowers PGC1a acetylation signal in U2OS cells; AlphaScreen anti-acetyl-lysine; with virally co-expressed GCN5 acetyltransferase; inhibition, % at 15.6 µM; 350,000 compounds, 0.17% hits; AID 651687;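 active means every replicate shows inhibition of at least 40%; inconclusive means mean inhibition at least 40% but some replicate below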;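 further: 0% = neutral control wells and 100% = positive control wells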
EWS-Fli block – inhibitors of EWS/Fli oncoprotein transcriptional activity. A673 NR0B1-luciferase reporter, viability-normalised. inhibition, % at 12.6 µM. 350,000 compounds, 0.67% hits. AID 651661;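 active means mean inhibition of at least 50% after viability correction, with every replicate also passing that limit; inconclusive means mean reaches 50% but only one of two replicates passes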;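 further: firefly luciferase signal divided by Alamar Blue viability fluorescence both relative to DMSO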
F508del corr – correctors of CFTR F508del function in bronchial epithelial cells. CFBE cells, YFP halide quenching; stimulated with forskolin plus potentiator P3; % fluorescence drop versus neutral controls. activity (quench increase), % at 7.58 µM. 350,000 compounds, 0.36% hits;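 active means mean added fluorescence quench of at least 8% versus neutral control, with both replicates also reaching 8%; inconclusive means only one of the mean or replicate conditions met; inactive means mean below 8% and not both replicates reaching 8%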;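 further: cells transiently co-express mutant CFTR-F508del with the halide-sensitive YFP; corrector assay measuring rescue of mutant channel to the surface after 24 h compound exposure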
FN deposit inh – fibronectin deposition inhibition; AH1F fibroblasts, Alexa488-fibronectin deposition fluorescence, overnight; inhibition, % at 12.6 µM; 350,000 compounds, 0.086% hits;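 active means mean inhibition across replicates of 30% or more, regardless of how many single replicates reach that level; inconclusive means mean under 30% yet at least half of replicates reach 30%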;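 further: positive control wells lacked labelled fibronectin entirely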
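Material: AH1F fibroblast monolayer depositing Alexa488-labelled fibronectin into matrix / Amount: 10000 AH1F cells per well / Signal: fluorescence 485/525 nm / Medium: DMEM, 2% serum / Compound: single dose, pinned / Incubation: 1 h cell adhesion before compound, then overnight fibronectin incubation / Reagent: Alexa488-FN, 24 nM final / Read-out: inhibition of fibronectin deposition signal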
PAX8 inh HTS – PAX8 transcriptional activity inhibition | RMG-I TPO-luciferase reporter, SteadyGlo, 24 h | inhibition, % at 12.6 µM | 360,000 compounds, 1.2% hits;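 active means mean replicate inhibition at least 60% with every replicate also reaching 60%; inconclusive means only one of the two criteria is met; inactive means mean below 60% and not all replicates reaching 60%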;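 further: luciferase light reporting Pax8 driven TPO promoter activity; plate controls were median of neutral control wells for no effect and mitoxantrone controls for full effect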
Active calls of the source: *; [ ] = another dose, or the depositor's remark. An excerpt weighted towards active compounds, which were near 2.3% of everything screened.

Results for COC(=O)C1=C(C)N(Cc2ccc(Cl)cc2)C(=S)NC1c1ccc(F)cc1 (stereo unspecified) ?
Env fusion inh: 24.3; EWS-Fli block: -2.7; F508del corr: -3.1; FN deposit inh: -6.4; PAX8 inh HTS: 4.1

Results for COc1ccc(C2CC(c3cccs3)=NN2C(=O)c2ccccc2)cc1OC (stereo unspecified) ?
Env fusion inh: 12.2; EWS-Fli block: -3.2; F508del corr: -2.9; FN deposit inh: 6.5; PAX8 inh HTS: -2.3

What do the screens show for `COC(=O)[C@]12C[C@H](CC(=O)NCc3cccs3)C(=O)N(CCc3ccc(OC)c(OC)c3)C1=C[C@H](C(C)(C)C)O[C@@H]2C`?
Env fusion inh: 22.4; EWS-Fli block: -9.2; F508del corr: 3.4; FN deposit inh: 7.9; PAX8 inh HTS: -4.5

Results for Cc1ccccc1Cn1cc(NC(=O)c2noc3c2CC(C(C)(C)C)CC3)cn1 (stereo unspecified) ?
PGC1a acetyl inh: 0.0; EWS-Fli block: -4.3; F508del corr: 1.5

What do the screens show for `O=C(NN=Cc1c(O)ccc2ccccc12)c1ccncc1`?
Env fusion inh: -37.0; PGC1a acetyl inh: 2.7; EWS-Fli block: 22.9; F508del corr: 6.1; FN deposit inh: 19.9; PAX8 inh HTS: 95.3*

How did COc1ccccc1S(=O)(=O)N[C@@H]1CC[C@H](CC(=O)N2CCN(C)CC2)O[C@H]1CO do in these assays?
Env fusion inh: 7.5[16.7 µM]; PGC1a acetyl inh: -10.8; EWS-Fli block: -10.3; F508del corr: -2.0; FN deposit inh: 8.4; PAX8 inh HTS: -4.9

What do the screens show for `COc1ccc(C(=O)c2cc([N+](=O)[O-])ccc2N2CCN(C)CC2)cc1`?
Env fusion inh: -36.0; PGC1a acetyl inh: 4.2; EWS-Fli block: 45.3; F508del corr: 16.1*; FN deposit inh: -5.3; PAX8 inh HTS: 9.5

How did O=C(c1c[nH]c2ccccc12)C(Cl)c1ccccc1 (stereo unspecified) do in these assays?
Env fusion inh: -154.4; EWS-Fli block: 27.8; F508del corr: 1.0; FN deposit inh: 3.5; PAX8 inh HTS: 81.1*

Results for O=S1(=O)N[C@H](Cc2ccccc2)COc2cccc(F)c21 ?
Env fusion inh: 56.8*; EWS-Fli block: 2.5; F508del corr: 1.6; FN deposit inh: -8.8; PAX8 inh HTS: 2.7

What do the screens show for `COc1cccc2c1C(CCCC(=O)O)CCC2` (stereo unspecified)?
Env fusion inh: -5.6; PGC1a acetyl inh: -2.5; EWS-Fli block: 2.3; F508del corr: -1.3; FN deposit inh: -0.1; PAX8 inh HTS: -12.7

Results for C=CCOc1c(/C=N\NC(N)=O)cccc1OC ?
Env fusion inh: -4.5; PGC1a acetyl inh: 2.9; EWS-Fli block: 6.0; F508del corr: 2.2; FN deposit inh: -0.9; PAX8 inh HTS: 1.4

How did Cc1cc(O)cc2c1C1CCC3(C)C(=O)CCC3C1C=C2 (stereo unspecified) do in these assays?
Env fusion inh: 16.7; PGC1a acetyl inh: -17.9; EWS-Fli block: 2.6; F508del corr: 8.3*; FN deposit inh: -0.5; PAX8 inh HTS: -19.3

What do the screens show for `CC(C)Oc1ccccc1C1CC(=O)Nc2cc3c(cc21)OCCO3` (stereo unspecified)?
Env fusion inh: -31.6; PGC1a acetyl inh: -29.9; FN deposit inh: -3.9; PAX8 inh HTS: 80.0*

What do the screens show for `O=C(Nc1nc(-c2ccccn2)cs1)c1cc(Cl)ccc1[N+](=O)[O-]`?
Env fusion inh: -28.1; EWS-Fli block: -2.8; F508del corr: -4.4; FN deposit inh: 7.9; PAX8 inh HTS: 80.5*

Results for O=C(Nc1ccccc1)N1CCCCN2[C@H](CO)[C@H](c3ccc(C#Cc4ccccc4)cc3)[C@@H]2C1 ?
PGC1a acetyl inh: 1.2; EWS-Fli block: 15.6; F508del corr: 3.4; PAX8 inh HTS: 34.9

Results for Cc1noc(NS(=O)(=O)c2ccc(N/C=C\C(=O)c3ccccc3)cc2)c1C ?
Env fusion inh: -0.7; PGC1a acetyl inh: -1.2; EWS-Fli block: -9.2; F508del corr: 11.9*; FN deposit inh: -8.3; PAX8 inh HTS: -10.3

What do the screens show for `C[C@@H]1CCCCO[C@@H](CN(C)Cc2ccc(Cl)c(Cl)c2)[C@@H](C)CN([C@H](C)CO)C(=O)c2cc(NS(=O)(=O)c3ccccc3)ccc2O1`?
Env fusion inh: -1.7[16.7 µM]; PGC1a acetyl inh: 12.1; EWS-Fli block: -11.8; F508del corr: 0.9; PAX8 inh HTS: -2.3

What do the screens show for `COC(=O)[C@]12C[C@H](CC(=O)NCc3cccs3)C(=O)N(CCC3=CCCCC3)C1=C[C@H](C(C)(C)C)O[C@@H]2C`?
Env fusion inh: 75.6*; EWS-Fli block: 21.3; F508del corr: 0.8; FN deposit inh: -3.6; PAX8 inh HTS: 26.2
